Source: ChEMBL document CHEMBL4342506 (ACS Med Chem Lett, 2020)
Activity calls are given as the source filed them. No cut-off for these calls is given here.

Tests used:
[1] = tested on: BEAS-2B; experiment: Cytoprotective activity in human BEAS2B cells assessed as reduction in HNE-induced cell death incubated for 24 hrs by MTT assay; assay type: functional, cell-based
Outline: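 BEAS-2B bronchial epithelial cells were cotreated with compound and 100 nM HNE for 24 h, and viability was read with MTT reagent.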

[2] = tested on: BEAS-2B; experiment: Upregulation of IL-1beta in human BEAS2B cells incubated for 3 hrs by RT-qPCR analysis
[3] = target: T1, Neutrophil elastase (Homo sapiens, UniProt P08246); experiment: Inhibition of human neutrophil elastase using N-(OMe-succinyl)-Ala-Ala-Pro-Val-p-nitroanilide as substrate incubated for 15 mins followed by substrate addition and measured for every 30 sec for 30 mins by spectrophotometry
T1 sequence (P08246 whole entry): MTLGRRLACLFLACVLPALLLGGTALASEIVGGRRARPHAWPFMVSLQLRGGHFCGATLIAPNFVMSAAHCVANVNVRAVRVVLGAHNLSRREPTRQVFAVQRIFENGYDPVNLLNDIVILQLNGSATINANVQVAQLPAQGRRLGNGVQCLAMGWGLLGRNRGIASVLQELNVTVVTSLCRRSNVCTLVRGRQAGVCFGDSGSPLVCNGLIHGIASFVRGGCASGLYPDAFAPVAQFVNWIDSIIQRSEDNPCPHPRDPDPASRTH

[4] = Stability in human serum at 200 uM incubated for 24 hrs by HPLC-MS analysis; assay type: ADME, cell-free
Outline: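 Compound was incubated in human serum at 37 °C and followed over 24 h.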

[5] = Metabolic stability in human liver microsome assessed as half life at 200 uM in presence of NADPH incubated for 24 hrs by HPLC-MS analysis; assay type: ADME; conditions: liver microsomes
[6] = Metabolic stability in human liver microsomes at 200 uM incubated for 24 hrs by HPLC-MS analysis; assay type: ADME, Microsome
Outline: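 Compound was incubated with pooled human liver microsomes without NADPH for up to 24 h to assess NADPH-independent metabolism; mean ± SD, n = 3.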

SMILES	EC50 [1] [nM]	Activity [2]	IC50 [3] [nM]	Stability [4]	half-life at 200 µM [5] [min]	Stability [6]
C/C=C1\NC(=O)[C@@H](NC(=O)[C@H](CCC(N)=O)NC(=O)CN2CCOCC2)[C@@H](C)OC(=O)[C@H](C(C)C)NC(=O)[C@H](Cc2ccc(O)cc2)N(C)C(=O)[C@H](Cc2ccccc2)N2C(=O)[C@H](CC[C@H]2O)NC1=O	185	inactive	197			
C/C=C1\NC(=O)[C@@H](NC(=O)[C@H](CCC(N)=O)NC(=O)CC2CCCCC2)[C@@H](C)OC(=O)[C@H](C(C)C)NC(=O)[C@H](Cc2ccc(O)cc2)N(C)C(=O)[C@H](Cc2ccccc2)N2C(=O)[C@H](CC[C@H]2O)NC1=O	91	Active	103			
C/C=C1\NC(=O)[C@@H](NC(C)=O)[C@@H](C)OC(=O)[C@H](C(C)C)NC(=O)[C@H](Cc2ccc(O)cc2)N(C)C(=O)[C@H](Cc2ccccc2)N2C(=O)[C@H](CC[C@H]2O)NC1=O			10000			
C/C=C1\NC(=O)[C@@H](NC(=O)[C@H](CCC(N)=O)NC(=O)CCCCC)[C@@H](C)OC(=O)[C@H](C(C)C)NC(=O)[C@H](Cc2ccc(O)cc2)N(C)C(=O)[C@H](Cc2ccccc2)N2C(=O)[C@H](CC[C@H]2O)NC1=O [LYNGBYASTATIN 7]	20	Active		Stable	120	Stable
C/C=C1\NC(=O)[C@@H](NC(=O)OC(C)(C)C)[C@@H](C)OC(=O)[C@H](C(C)C)NC(=O)[C@H](Cc2ccc(O)cc2)N(C)C(=O)[C@H](Cc2ccccc2)N2C(=O)[C@H](CC[C@H]2O)NC1=O			> 10000			
